Results taken from ChEMBL document CHEMBL5647699, “Discovery of a chemical probe for PRDM9” (Nat Commun, 2019).
Activity calls are given as the source filed them. The rule behind the calls is not given here.

Legend:
[1] = molecular target: Histone-lysine N-methyltransferase PRDM7 (Homo sapiens) (UniProt Q9NQW5); assay: Inhibition of PRDM7 (unknown origin) using biotin-tagged Histone H3 (1 to 25) and 3H-SAM as substrate incubated for 90 mins by topcount plate reader analysis
[2] = molecular target: Histone-lysine N-methyltransferase PRDM9 (Homo sapiens) (UniProt Q9NQV7); assay: Inhibition of PRDM9 (unknown origin) at 1 to 10 uM; conditions: dose 1-10 µM
Histone-lysine N-methyltransferase PRDM9 (Homo sapiens), sequence (Q9NQV7 whole entry): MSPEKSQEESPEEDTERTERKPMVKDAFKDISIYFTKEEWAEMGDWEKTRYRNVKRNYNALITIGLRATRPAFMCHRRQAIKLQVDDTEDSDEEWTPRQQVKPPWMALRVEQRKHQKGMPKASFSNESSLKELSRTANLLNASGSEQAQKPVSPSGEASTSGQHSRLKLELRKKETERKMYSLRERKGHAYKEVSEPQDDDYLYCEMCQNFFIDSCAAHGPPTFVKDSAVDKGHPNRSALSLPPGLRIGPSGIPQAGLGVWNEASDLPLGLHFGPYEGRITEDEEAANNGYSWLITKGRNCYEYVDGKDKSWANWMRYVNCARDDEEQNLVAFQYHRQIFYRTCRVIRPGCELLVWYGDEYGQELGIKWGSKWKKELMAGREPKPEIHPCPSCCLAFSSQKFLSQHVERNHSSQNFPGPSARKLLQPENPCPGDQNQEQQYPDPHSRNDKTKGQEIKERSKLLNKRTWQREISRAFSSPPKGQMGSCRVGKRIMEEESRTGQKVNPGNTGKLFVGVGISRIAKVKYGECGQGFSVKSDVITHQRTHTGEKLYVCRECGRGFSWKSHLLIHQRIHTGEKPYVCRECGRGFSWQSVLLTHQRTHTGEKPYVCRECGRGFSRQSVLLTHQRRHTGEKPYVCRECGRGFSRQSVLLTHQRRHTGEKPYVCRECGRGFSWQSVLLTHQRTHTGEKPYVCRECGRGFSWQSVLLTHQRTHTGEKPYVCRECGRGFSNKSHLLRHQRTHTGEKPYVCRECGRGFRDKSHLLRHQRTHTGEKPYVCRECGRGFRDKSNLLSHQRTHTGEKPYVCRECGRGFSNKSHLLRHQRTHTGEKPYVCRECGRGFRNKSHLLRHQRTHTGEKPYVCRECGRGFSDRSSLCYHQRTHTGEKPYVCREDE

[3] = molecular target: Histone-lysine N-methyltransferase EHMT2 (Homo sapiens) (UniProt Q96KQ7); assay: Inhibition of G9a (unknown origin) at 1 to 10 uM; conditions: dose 1-10 µM
[4] = molecular target: Histone-lysine N-methyltransferase EHMT1 (Homo sapiens) (UniProt Q9H9B1); assay: Inhibition of EHMT1 (unknown origin) at 1 to 10 uM; conditions: dose 1-10 µM
[5] = molecular target: Histone-lysine N-methyltransferase SUV39H1 (Homo sapiens) (UniProt O43463); assay: Inhibition of SUV39H1 (unknown origin) at 1 to 10 uM; conditions: dose 1-10 µM
[6] = molecular target: Histone-lysine N-methyltransferase SUV39H2 (Homo sapiens) (UniProt Q9H5I1); assay: Inhibition of SUV39H2 (unknown origin) at 1 to 10 uM; conditions: dose 1-10 µM
[7] = molecular target: Histone-lysine N-methyltransferase SETDB1 (Homo sapiens) (UniProt Q15047); assay: Inhibition of SETDB1 (unknown origin) at 1 to 10 uM; conditions: dose 1-10 µM
[8] = molecular target: Histone-lysine N-methyltransferase SETD7 (Homo sapiens) (UniProt Q8WTS6); assay: Inhibition of SETD7 (unknown origin) at 1 to 10 uM; conditions: dose 1-10 µM
Histone-lysine N-methyltransferase SETD7 (Homo sapiens), sequence (Q8WTS6 whole entry): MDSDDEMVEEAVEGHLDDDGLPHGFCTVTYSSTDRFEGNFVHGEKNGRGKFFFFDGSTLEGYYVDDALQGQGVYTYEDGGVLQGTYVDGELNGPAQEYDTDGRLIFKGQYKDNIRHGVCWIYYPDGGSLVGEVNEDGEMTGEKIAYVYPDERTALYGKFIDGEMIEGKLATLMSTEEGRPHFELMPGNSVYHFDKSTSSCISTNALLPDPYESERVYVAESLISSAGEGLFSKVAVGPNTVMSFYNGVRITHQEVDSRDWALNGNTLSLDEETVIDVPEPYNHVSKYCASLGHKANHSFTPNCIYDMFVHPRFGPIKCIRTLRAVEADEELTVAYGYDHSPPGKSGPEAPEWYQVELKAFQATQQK

[9] = molecular target: N-lysine methyltransferase KMT5A (Homo sapiens) (UniProt Q9NQR1); assay: Inhibition of SETD8 (unknown origin) at 1 to 10 uM; conditions: dose 1-10 µM
[10] = molecular target: Protein arginine N-methyltransferase 1 (Homo sapiens) (UniProt Q99873); assay: Inhibition of PRMT1 (unknown origin) at 1 to 10 uM; conditions: dose 1-10 µM
Protein arginine N-methyltransferase 1 (Homo sapiens), sequence (Q99873 whole entry, looked up): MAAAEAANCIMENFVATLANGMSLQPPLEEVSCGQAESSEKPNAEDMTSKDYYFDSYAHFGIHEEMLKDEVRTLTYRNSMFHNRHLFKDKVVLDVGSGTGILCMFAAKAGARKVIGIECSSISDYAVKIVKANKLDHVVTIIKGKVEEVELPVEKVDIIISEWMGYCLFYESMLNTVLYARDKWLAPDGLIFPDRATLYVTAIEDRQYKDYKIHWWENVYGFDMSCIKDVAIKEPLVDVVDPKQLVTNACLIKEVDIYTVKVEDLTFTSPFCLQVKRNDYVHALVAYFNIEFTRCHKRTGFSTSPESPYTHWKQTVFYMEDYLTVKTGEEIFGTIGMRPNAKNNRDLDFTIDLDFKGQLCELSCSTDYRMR

[11] = molecular target: Protein arginine N-methyltransferase 3 (Homo sapiens) (UniProt O60678); assay: Inhibition of PRMT3 (unknown origin) at 1 to 10 uM; conditions: dose 1-10 µM
[12] = molecular target: Histone-arginine methyltransferase CARM1 (Homo sapiens) (UniProt Q86X55); assay: Inhibition of PRMT4 (unknown origin) at 1 to 10 uM; conditions: dose 1-10 µM
[13] = molecular target: Protein arginine N-methyltransferase 5 (Homo sapiens) (UniProt O14744); assay: Inhibition of PRMT5 (unknown origin) at 1 to 10 uM; conditions: dose 1-10 µM
Protein arginine N-methyltransferase 5 (Homo sapiens), sequence (O14744 whole entry): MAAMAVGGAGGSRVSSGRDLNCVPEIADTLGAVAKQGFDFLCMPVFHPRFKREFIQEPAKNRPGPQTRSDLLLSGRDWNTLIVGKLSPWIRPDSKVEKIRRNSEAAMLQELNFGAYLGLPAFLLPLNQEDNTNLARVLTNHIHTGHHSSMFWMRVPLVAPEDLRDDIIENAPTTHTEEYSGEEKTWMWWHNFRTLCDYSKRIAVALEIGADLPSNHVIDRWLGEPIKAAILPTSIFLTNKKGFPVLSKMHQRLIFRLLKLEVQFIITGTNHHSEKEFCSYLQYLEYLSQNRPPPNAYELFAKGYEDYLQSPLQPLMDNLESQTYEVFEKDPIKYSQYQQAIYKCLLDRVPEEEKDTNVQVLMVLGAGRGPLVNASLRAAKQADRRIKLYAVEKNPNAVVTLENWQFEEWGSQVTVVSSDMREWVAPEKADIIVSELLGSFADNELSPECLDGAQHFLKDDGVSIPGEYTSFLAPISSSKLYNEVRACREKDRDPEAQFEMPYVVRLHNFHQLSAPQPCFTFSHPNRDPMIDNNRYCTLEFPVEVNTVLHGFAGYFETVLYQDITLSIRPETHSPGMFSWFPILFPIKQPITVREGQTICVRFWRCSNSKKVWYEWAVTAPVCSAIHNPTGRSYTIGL

[14] = molecular target: Histone-lysine N-methyltransferase 2C (Homo sapiens) (UniProt Q8NEZ4); assay: Inhibition of MLL3 (unknown origin) at 1 to 10 uM; conditions: dose 1-10 µM
[15] = molecular target: Protein arginine N-methyltransferase 6 (Homo sapiens) (UniProt Q96LA8); assay: Inhibition of PRMT6 (unknown origin) at 1 to 10 uM; conditions: dose 1-10 µM
[16] = molecular target: Protein arginine N-methyltransferase 7 (Homo sapiens) (UniProt Q9NVM4); assay: Inhibition of PRMT7 (unknown origin) at 1 to 10 uM; conditions: dose 1-10 µM
[17] = molecular target: Protein arginine N-methyltransferase 8 (Homo sapiens) (UniProt Q9NR22); assay: Inhibition of PRMT8 (unknown origin) at 1 to 10 uM; conditions: dose 1-10 µM
Protein arginine N-methyltransferase 8 (Homo sapiens), sequence (Q9NR22 2-394 limits assumed): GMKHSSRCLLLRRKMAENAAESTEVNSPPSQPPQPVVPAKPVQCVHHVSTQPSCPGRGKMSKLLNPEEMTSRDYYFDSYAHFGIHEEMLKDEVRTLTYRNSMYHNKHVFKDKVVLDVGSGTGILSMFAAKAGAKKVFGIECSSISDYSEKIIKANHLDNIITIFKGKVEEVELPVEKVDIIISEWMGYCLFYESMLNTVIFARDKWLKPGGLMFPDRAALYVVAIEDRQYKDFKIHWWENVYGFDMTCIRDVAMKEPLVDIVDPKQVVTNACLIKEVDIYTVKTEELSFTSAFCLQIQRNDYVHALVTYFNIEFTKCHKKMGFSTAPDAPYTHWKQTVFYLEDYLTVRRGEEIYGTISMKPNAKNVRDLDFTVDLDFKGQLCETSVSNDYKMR

[18] = molecular target: Protein arginine N-methyltransferase 9 (Homo sapiens) (UniProt Q6P2P2); assay: Inhibition of PRMT9 (unknown origin) at 1 to 10 uM; conditions: dose 1-10 µM
[19] = molecular target: Histone-lysine N-methyltransferase 2A (Homo sapiens) (UniProt Q03164); assay: Inhibition of MLL1 (unknown origin) at 1 to 10 uM; conditions: dose 1-10 µM
Homo sapiens = species on record: Homo sapiens; assay: Inhibition of PRC2 (unknown origin) at 1 to 10 uM; conditions: dose 1-10 µM
[20] = molecular target: Histone-lysine N-methyltransferase SETD2 (Homo sapiens) (UniProt Q9BYW2); assay: Inhibition of SETD2 (unknown origin) at 1 to 10 uM; conditions: dose 1-10 µM
[21] = molecular target: Histone-lysine N-methyltransferase KMT5B (Homo sapiens) (UniProt Q4FZB7); assay: Inhibition of SUV420H1 (unknown origin) at 1 to 10 uM; conditions: dose 1-10 µM
[22] = molecular target: Histone-lysine N-methyltransferase KMT5C (Homo sapiens) (UniProt Q86Y97); assay: Inhibition of SUV420H2 (unknown origin) at 1 to 10 uM; conditions: dose 1-10 µM
Histone-lysine N-methyltransferase KMT5C (Homo sapiens), sequence (Q86Y97 whole entry, looked up): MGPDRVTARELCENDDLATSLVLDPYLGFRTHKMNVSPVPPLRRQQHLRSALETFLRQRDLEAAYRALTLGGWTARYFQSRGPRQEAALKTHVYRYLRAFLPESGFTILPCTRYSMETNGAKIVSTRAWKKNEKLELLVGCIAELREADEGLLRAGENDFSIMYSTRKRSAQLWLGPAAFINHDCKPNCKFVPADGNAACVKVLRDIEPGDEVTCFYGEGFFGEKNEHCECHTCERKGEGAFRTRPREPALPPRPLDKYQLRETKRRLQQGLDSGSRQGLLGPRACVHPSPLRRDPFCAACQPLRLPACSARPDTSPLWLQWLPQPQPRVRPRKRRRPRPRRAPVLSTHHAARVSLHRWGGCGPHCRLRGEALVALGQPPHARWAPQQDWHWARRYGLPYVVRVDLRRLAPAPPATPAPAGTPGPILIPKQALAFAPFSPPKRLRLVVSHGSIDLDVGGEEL

[23] = molecular target: N-lysine methyltransferase SMYD2 (Homo sapiens) (UniProt Q9NRG4); assay: Inhibition of SMYD2 (unknown origin) at 1 to 10 uM; conditions: dose 1-10 µM
[24] = molecular target: Histone-lysine N-methyltransferase SMYD3 (Homo sapiens) (UniProt Q9H7B4); assay: Inhibition of SMYD3 (unknown origin) at 1 to 10 uM; conditions: dose 1-10 µM
[25] = molecular target: RNA 5'-monophosphate methyltransferase (Homo sapiens) (UniProt Q7Z5W3); assay: Inhibition of BCDIN3D (unknown origin) at 1 to 10 uM; conditions: dose 1-10 µM
[26] = molecular target: DNA (cytosine-5)-methyltransferase 1 (Homo sapiens) (UniProt P26358); assay: Inhibition of DNMT1 (unknown origin) at 1 to 10 uM; conditions: dose 1-10 µM
[27] = molecular target: DNMT3A2/3L complex (Homo sapiens) (UniProt Q9Y6K1+Q9UJW3); assay: Inhibition of DNMT3A/DNMT3L (unknown origin) at 1 to 10 uM; type: protein-complex assay; conditions: dose 1-10 µM
[28] = molecular target: DNMT3B-DNMT3L complex (Homo sapiens) (UniProt Q9UBC3+Q9UJW3); assay: Inhibition of DNMT3B/DNMT3L (unknown origin) at 1 to 10 uM; type: protein-complex assay; conditions: dose 1-10 µM
[29] = molecular target: Histone-lysine N-methyltransferase, H3 lysine-79 specific (Homo sapiens) (UniProt Q8TEK3); assay: Inhibition of DOT1L (unknown origin) at 1 to 10 uM; conditions: dose 1-10 µM
[30] = molecular target: Histone-lysine N-methyltransferase ASH1L (Homo sapiens) (UniProt Q9NR48); assay: Inhibition of ASH1L (unknown origin) at 1 to 10 uM; conditions: dose 1-10 µM
[31] = molecular target: Histone-lysine N-methyltransferase, H3 lysine-36 specific (Homo sapiens) (UniProt Q96L73); assay: Inhibition of NSD1 (unknown origin) at 1 to 10 uM; conditions: dose 1-10 µM
[32] = molecular target: Histone-lysine N-methyltransferase NSD2 (Homo sapiens) (UniProt O96028); assay: Inhibition of NSD2 (unknown origin) at 1 to 10 uM; conditions: dose 1-10 µM
Histone-lysine N-methyltransferase NSD2 (Homo sapiens), sequence (O96028 whole entry): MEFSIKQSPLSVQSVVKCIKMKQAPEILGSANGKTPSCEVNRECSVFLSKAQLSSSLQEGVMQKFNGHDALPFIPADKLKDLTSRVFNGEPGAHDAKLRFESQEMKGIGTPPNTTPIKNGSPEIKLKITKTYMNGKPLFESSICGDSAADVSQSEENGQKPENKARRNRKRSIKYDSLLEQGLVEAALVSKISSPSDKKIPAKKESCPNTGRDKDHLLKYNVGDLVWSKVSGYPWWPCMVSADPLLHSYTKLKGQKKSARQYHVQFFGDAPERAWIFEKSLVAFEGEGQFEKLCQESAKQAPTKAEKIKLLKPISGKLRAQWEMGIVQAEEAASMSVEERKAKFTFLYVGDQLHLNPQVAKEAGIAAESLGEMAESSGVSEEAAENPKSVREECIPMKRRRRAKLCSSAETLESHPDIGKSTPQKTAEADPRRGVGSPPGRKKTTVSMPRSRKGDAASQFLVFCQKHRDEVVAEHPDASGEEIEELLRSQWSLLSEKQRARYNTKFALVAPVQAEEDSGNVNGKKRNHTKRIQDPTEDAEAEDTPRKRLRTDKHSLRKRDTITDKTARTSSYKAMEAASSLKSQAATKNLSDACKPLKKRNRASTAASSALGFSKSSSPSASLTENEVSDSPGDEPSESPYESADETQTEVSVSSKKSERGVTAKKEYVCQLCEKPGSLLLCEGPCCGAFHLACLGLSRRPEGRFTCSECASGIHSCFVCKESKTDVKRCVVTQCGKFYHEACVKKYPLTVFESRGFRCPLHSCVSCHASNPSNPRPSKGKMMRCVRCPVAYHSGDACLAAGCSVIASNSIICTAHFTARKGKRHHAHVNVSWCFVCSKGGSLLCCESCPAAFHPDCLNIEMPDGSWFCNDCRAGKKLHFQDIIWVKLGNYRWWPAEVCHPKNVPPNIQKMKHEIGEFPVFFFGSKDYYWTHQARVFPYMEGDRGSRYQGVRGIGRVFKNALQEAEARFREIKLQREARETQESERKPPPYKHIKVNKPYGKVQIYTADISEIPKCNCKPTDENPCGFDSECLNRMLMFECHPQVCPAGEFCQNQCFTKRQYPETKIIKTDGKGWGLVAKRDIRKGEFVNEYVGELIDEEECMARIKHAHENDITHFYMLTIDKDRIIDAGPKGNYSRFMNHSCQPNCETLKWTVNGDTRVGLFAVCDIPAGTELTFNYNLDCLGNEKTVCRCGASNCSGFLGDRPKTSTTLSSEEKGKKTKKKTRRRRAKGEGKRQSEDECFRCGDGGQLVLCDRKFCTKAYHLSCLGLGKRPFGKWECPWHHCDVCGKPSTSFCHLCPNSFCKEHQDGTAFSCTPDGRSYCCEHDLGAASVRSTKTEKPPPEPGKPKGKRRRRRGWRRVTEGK

[33] = molecular target: Histone-lysine N-methyltransferase NSD3 (Homo sapiens) (UniProt Q9BZ95); assay: Inhibition of NSD3 (unknown origin) at 1 to 10 uM; conditions: dose 1-10 µM
SK-MM-2 = assay: Cytotoxicity against human SK-MM-2 cells at upto 30 uM measured for 3 to 6 days by celltiter glo assay; type: functional, cell-based; conditions: time 3-6 day
[34] = molecular target: Histone-lysine N-methyltransferase PRDM9 (Homo sapiens) (UniProt Q9NQV7); assay: Inhibition of FLAG tagged PRDM9 transfected in HEK293T cells assessed as inhibition of trimethylation H3K4 at 10 uM measured after 20 hrs by Western blot analysis; type: cell-based
HEK-293T [35] = assay: Cytotoxicity against HEK293T cells at 3 uM measured after 24 hrs by IncuCyte zoom live-cell imaging analysis; type: toxicity, cell-based; conditions: human
How it was run: (§1)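 HEK293T cells seeded, treated next day with compound for 1 day; cell number counted by live-cell imaging after Vybrant DyeCycle Green staining; mean ± sd, n = 3.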

HEK-293T [36] = assay: Cytotoxicity against HEK293T cells at 10 uM measured after 24 hrs by IncuCyte zoom live-cell imaging analysis; type: toxicity, cell-based; conditions: human; how it was run: as §1
HEK-293T [37] = assay: Cytotoxicity against HEK293T cells at 3 uM measured after 4 days by IncuCyte zoom live-cell imaging analysis; type: toxicity, cell-based; conditions: human, 96 h, time 4 day
HEK-293T [38] = assay: Cytotoxicity against HEK293T cells at 10 uM measured after 4 days by IncuCyte zoom live-cell imaging analysis; type: toxicity, cell-based; conditions: human, 96 h, time 4 day
RPMI-8226 = assay: Cytotoxicity against human RPMI-8226 cells at upto 30 uM measured for 3 to 6 days by celltiter glo assay; type: functional, cell-based; conditions: time 3-6 day
CAL-85-1 = assay: Cytotoxicity against human CAL-85-1 cells at upto 30 uM measured for 3 to 6 days by celltiter glo assay; type: functional, cell-based; conditions: time 3-6 day
HCC1806 = assay: Cytotoxicity against human HCC1806 cells at upto 30 uM measured for 3 to 6 days by celltiter glo assay; type: functional, cell-based; conditions: time 3-6 day
MDA-MB-436 = assay: Cytotoxicity against human MDA-MB-436 cells at upto 30 uM measured for 3 to 6 days by celltiter glo assay; type: functional, cell-based; conditions: time 3-6 day
HCC1143 = assay: Cytotoxicity against human HCC1143 cells at upto 30 uM measured for 3 to 6 days by celltiter glo assay; type: functional, cell-based; conditions: time 3-6 day
Spermatocyte [39] = assay: Induction of meiotic defect in wild type mouse spermatocyte assessed as non homologous synapsis by SYCP1/SYCP3 staining based immunofluorescence assay; type: functional, cell-based
Spermatocyte [40] = assay: Induction of meiotic defect in wild type mouse spermatocyte assessed as effect on paring of chromosomal homolog by SYCP1/SYCP3 staining based immunofluorescence assay; type: functional, cell-based

Histone-lysine N-methyltransferase PRDM7 (Homo sapiens), sequence (Q9NQW5 whole entry): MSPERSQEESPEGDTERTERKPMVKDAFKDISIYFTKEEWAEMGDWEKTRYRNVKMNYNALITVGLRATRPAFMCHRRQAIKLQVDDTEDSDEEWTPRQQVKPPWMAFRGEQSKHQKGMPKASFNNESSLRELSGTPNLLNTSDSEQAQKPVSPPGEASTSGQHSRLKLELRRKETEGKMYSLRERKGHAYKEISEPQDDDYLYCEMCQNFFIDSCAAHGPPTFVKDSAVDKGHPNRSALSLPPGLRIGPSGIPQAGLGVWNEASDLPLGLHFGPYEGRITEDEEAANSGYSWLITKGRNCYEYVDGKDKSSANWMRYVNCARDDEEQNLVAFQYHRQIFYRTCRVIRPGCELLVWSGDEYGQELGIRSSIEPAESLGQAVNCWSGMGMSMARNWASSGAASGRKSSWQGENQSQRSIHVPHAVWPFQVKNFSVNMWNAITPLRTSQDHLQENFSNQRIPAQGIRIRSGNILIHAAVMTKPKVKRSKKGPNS

With `COc1cc(OC)cc(-c2noc(N3CCN(C)C4(CCN(c5ccccc5)CC4)C3)n2)c1` as the molecule, how does the inhibition [1] read?
Its inhibition is “inactive”.

And the inhibition [2]?
Its inhibition is “inactive”.

And the inhibition [3]?
Its inhibition is “inactive”.

What about the inhibition [4] of the same molecule?
Its inhibition is “inactive”.

What about the inhibition [5] of the same molecule?
The inhibition was “inactive”.

And the inhibition [6]?
Its inhibition is “inactive”.

What about the inhibition [7] of the same molecule?
The inhibition was “inactive”.

What about the inhibition [8] of the same molecule?
Its inhibition is “inactive”.

And the inhibition [9]?
Its inhibition is “inactive”.

And the inhibition [10]?
The inhibition was “inactive”.

What about the inhibition [11] of the same molecule?
The inhibition was “inactive”.

What about the inhibition [12] of the same molecule?
The inhibition was “inactive”.

What about the inhibition [13] of the same molecule?
Its inhibition is “inactive”.

What about the inhibition [14] of the same molecule?
Its inhibition is “inactive”.

And the inhibition [15]?
The inhibition was “inactive”.

What about the inhibition [16] of the same molecule?
Its inhibition is “inactive”.

And the inhibition [17]?
Its inhibition is “inactive”.

And the inhibition [18]?
The inhibition was “inactive”.

And the inhibition [19]?
The inhibition was “inactive”.

What about the inhibition (Homo sapiens) of the same molecule?
The inhibition was “inactive”.

What about the inhibition [20] of the same molecule?
Its inhibition is “inactive”.

What about the inhibition [21] of the same molecule?
The inhibition was “inactive”.

And the inhibition [22]?
Its inhibition is “inactive”.

And the inhibition [23]?
The inhibition was “inactive”.

What about the inhibition [24] of the same molecule?
The inhibition was “inactive”.

What about the inhibition [25] of the same molecule?
The inhibition was “inactive”.

And the inhibition [26]?
The inhibition was “inactive”.

And the inhibition [27]?
The inhibition was “inactive”.

What about the inhibition [28] of the same molecule?
Its inhibition is “inactive”.

And the inhibition [29]?
Its inhibition is “inactive”.

What about the inhibition [30] of the same molecule?
Its inhibition is “inactive”.

And the inhibition [31]?
The inhibition was “inactive”.

And the inhibition [32]?
Its inhibition is “inactive”.

What about the inhibition [33] of the same molecule?
Its inhibition is “inactive”.

What about the Activity (SK-MM-2) of the same molecule?
The Activity was “inactive”.

What about the inhibition [34] of the same molecule?
The inhibition was “inactive”.

And the Activity (HEK-293T [35])?
Its Activity is “Non-Toxic”.

What about the Activity (HEK-293T [36]) of the same molecule?
Its Activity is “Toxic”.

And the Activity (HEK-293T [37])?
Its Activity is “Non-Toxic”.

What about the Activity (HEK-293T [38]) of the same molecule?
The Activity was “Toxic”.

What about the Activity (RPMI-8226) of the same molecule?
The Activity was “inactive”.

What about the Activity (CAL-85-1) of the same molecule?
The Activity was “inactive”.

What about the Activity (HCC1806) of the same molecule?
Its Activity is “inactive”.

What about the Activity (MDA-MB-436) of the same molecule?
The Activity was “inactive”.

What about the Activity (HCC1143) of the same molecule?
The Activity was “inactive”.

What about the Activity (Spermatocyte [39]) of the same molecule?
The Activity was “inactive”.

And the Activity (Spermatocyte [40])?
The Activity was “inactive”.
